Screening data deposited in PubChem by several laboratories.
The list is not random: actives were taken first. Their share in the collection is about 12%.
L major viab = reduces viability of Leishmania major promastigotes; resazurin fluorescence viability; inhibition, % at 10 µM; 200,000 tested, 9% active; in the data active means inhibition above about 50%;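 further: promastigotes grown with compound for 44 hours at 28 °C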
MT stabilizer = microtubule stabilizers in HeLa cells; HeLa tubulin immunostaining HCS, 24 h; share of cells brighter than vehicle mean+2SD; % tubulin-high responders, % at 10 µM; 200,000 tested, 0.83% active;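 active means plate Z-score above 3 for both tubulin-high and condensed-nucleus cell shares, with cell loss under 80%, at 10 µM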;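 further: anti alpha tubulin signal scored within the nucleus-defined area of each cell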
bCat nuc transl = alters nuclear translocation of beta-catenin in HeLa cells; nuclear translocation activity, % at 5 µM; 190,000 tested, 0.3% active; immunofluorescence imaging;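 active means nuclear translocation activity above 50% at 5 µM, with a well cell count of 50 or more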;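 further: per-cell ratio of nuclear to cytoplasmic median beta-catenin stain intensity; plate controls were DMSO negative control for no effect and GSK-3 inhibitor IX positive control for full effect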
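assay system = human HeLa cells, endogenous beta-catenin | times = compound treatment 24 h, 37°C, 5% CO2 | detection = Anti-beta-catenin immunofluorescence on PFA-fixed, Triton-permeabilized cells, DAPI nuclei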
Dynein cargo inh = dynein cargo transport inhibition; 3617.4 mouse cells, GR-EGFP nuclear translocation imaging; test concentration mostly 20 µM; stimulated with dexamethasone, 1 µM; active compounds read low; z-score, hits read low; 220,000 tested, 0.47% active;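 active means plate z-score of nuclear minus cytoplasmic receptor signal below a set negative limit, without overly bright fluorescence or cell loss, cut at about -3.5 in these data, passing the limit was not always enough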;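 further: z-score of nuclear minus cytoplasmic ring GR-EGFP intensity difference per well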
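Buffer or medium: tet-free, stripped-serum medium; Also added: dexamethasone, 1.0 µM final; Technique: high-content fluorescence imaging after fixation; Times: 48 h induction, 1 h compound, 30 min dex at 37 °C; Read-out: per-cell GR-EGFP intensity, nucleus versus surrounding cytoplasmic ring, well-averaged.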
CHOP inh = CHOP inhibition in unfolded protein response | CHO-K1 CHOP-promoter luciferase, tunicamycin-induced, 15-18 h | AID 2732 | 220,000 tested, 3.8% active | inhibition, % at 10 µM;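 active means compounds that reduced the stress-induced luciferase reporter signal by more than about 70% of percent inhibition, limit read from the data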;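 further: 0% = tunicamycin plus vehicle and 100% = wells without tunicamycin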
Autophagy HCS = alters autophagy in cells | MEF GFP-LC3 puncta imaging; test concentration mostly 10 µM | calls only at 10 µM (by protocol) | 190,000 tested, 0.98% active | AID 463193;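 active means percentage of spot-positive cells more than 3 SD above its plate mean, without a fluorescence outlier flag or 80% toxicity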;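 further: spot-positive cell cutoff set from DMSO-treated cells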
* marks the source's active call; other numbers are inactive results; i = inactive; x = no result given; + = active, no number.

SMILES | L major viab | MT stabilizer | bCat nuc transl | Dynein cargo inh | CHOP inh | Autophagy HCS
N#C/C(=C\c1c(Cl)cccc1Cl)c1nc2ccccc2[nH]1 | x | x | -3 | -0.074 | 3 | x
COc1ccc(Br)cc1/C=N/NC(=O)c1cc(OC)c(OC)c(OC)c1 | -1 | 10 | x | -1 | 1 | i
CCOC(=O)Cc1csc(NC(=O)c2ccc(Cl)nc2)n1 | 1 | 37* | 1 | 0.26 | 54 | i
COc1cccc(/C=N/NC(=O)c2cccc([N+](=O)[O-])c2)c1OS(=O)(=O)c1ccccc1 | 100* | 3 | 0 | 0.1 | -8 | i
CCN(CC(N)=O)S(=O)(=O)c1ccc(Br)cc1 | -3 | 3 | x | -1.3 | -5 | i
CCN(CC)S(=O)(=O)c1ccc2c3c(cccc13)C(=O)N2 | -1 | 2 | 0 | -0.77 | 38 | +
CC(=O)c1ccc(N2CCC(c3cc(-c4ccc(Cl)cc4Cl)n[nH]3)CC2)c([N+](=O)[O-])c1 | 16 | 2 | x | -0.63 | 40 | i
CC1(C)CC(N=Cc2c(O)n(Cc3ccc4c(c3)OCO4)c(=O)c3ccccc23)CC(C)(C)N1 | 101* | 7 | 12 | -0.6 | -25 | i
COC(=O)c1ccc2nc(C(F)(F)F)[nH]c2c1 | 4 | 6 | -2 | 1.9 | -23 | i
CC1CCc2c(sc3ncn(CC(=O)N4CCCCC4)c(=O)c23)C1 (stereo unspecified) | -3 | 3 | -2 | -1.1 | 51 | i
COc1ccc(Cc2nnc(Nc3c(C)cccc3C)o2)cc1OC | x | x | 1 | 1.4 | 25 | x
Cc1nn(CC(=O)NCc2cccnc2)c(=O)c2ccccc12 | 51* | 3 | 2 | -0.75 | 15 | i
COC(=O)c1ccccc1NC(=O)CSc1ncn[nH]1 | x | x | 1 | -0.033 | 9 | x
COC(=O)c1ccccc1NC(=O)CSc1nc(-c2ccco2)cc(C(F)(F)F)n1 | -5 | 14* | -2 | 2.3 | x | i
N#C/C(=C\c1ccccc1[N+](=O)[O-])C(=O)NCc1ccccc1 | x | x | -1 | 0.048 | -17 | x
O=S(=O)(c1ccc(F)cc1)N1CCN(Cc2ccccn2)CC1 | -4 | 3 | 0 | 1.5 | -21 | i
COc1cccc(-n2c(CN3CCN(c4ccccc4)CC3)nc3ccc([N+](=O)[O-])cc3c2=O)c1 | 63* | 2 | 0 | -0.23 | 11 | i
CC1(C)CC(/C=C/c2ccccc2)=Nc2ccccc2N1 | x | x | 0 | -1 | -14 | x
O=C(N/N=C\C=C\c1ccc2c(c1)OCO2)C1COc2ccccc2O1 (stereo unspecified) | 65* | 5 | 3 | -1.1 | 48 | i
COc1ccc(-c2c(-c3ccc(O)cc3O)n[nH]c2C)cc1OC | 6 | 35* | x | -0.43 | 21 | i
CCOC(=O)N1CCN(CC(O)COCc2ccccc2)CC1 (stereo unspecified) | 66* | 4 | -1 | -0.96 | 14 | i
N#CC(C#N)=C(Nc1ccc(F)cc1)SCc1cccc(F)c1 | 38 | 2 | -4 | 0.88 | 85* | i
O=C(c1cccs1)N1CCN(CCCc2ccccc2)CC1 | 96* | 2 | x | -0.15 | 75* | i
Cc1nn(C(=O)CCCn2cc([N+](=O)[O-])cn2)c(C)c1Cl | 6 | 4 | 1 | -0.16 | 46 | i
Cc1ccc(C)c(NC(=O)c2ccccc2Sc2ccc([N+](=O)[O-])cc2Cl)c1 | 96* | 3 | -1 | 0.24 | 65 | i
SMILES | L major viab | MT stabilizer | bCat nuc transl | Dynein cargo inh | CHOP inh | Autophagy HCS
CC(C)C[C@H](NC(=O)c1nc[nH]c1C(=O)NC1CCN(C(=O)OC(C)(C)C)CC1)C(=O)OCc1ccccc1 | 51* | 1 | -3 | 1.1 | 30 | i
Cc1ccc(NP(=O)(Nc2ccc(C)cc2)Nc2ccc(C)cc2)cc1 | 58* | 7 | -1 | -0.81 | 43 | i
OCC1(Cc2ccccc2)CCCN(Cc2ccc(-c3ccco3)cc2)C1 (stereo unspecified) | 80* | 2 | 1 | -0.34 | 14 | i
O=C(O)c1ccc(OCCOc2ccccc2)cc1 | x | x | 0 | 0.19 | 7 | x
O=C(Cn1c(=O)oc2cc(S(=O)(=O)N3CCCC3)ccc21)N1CCN(c2ccccc2)CC1 | 100* | 9 | x | -0.81 | 0 | i
CN1CCN(Cc2ccc(OCc3ccccc3)cc2)CC1 | 95* | 3 | -2 | 1.9 | 10 | i
COC(=O)N/N=C/C1=CCC2CC1C2(C)C (stereo unspecified) | 58* | 3 | 2 | 0.5 | 1 | i
COc1ccccc1C(=O)Nc1nc2cc3c(cc2s1)OCCO3 | 75* | 4 | -4 | -0.49 | 24 | i
COc1ccc(S(=O)(=O)N2CCC(C(=O)N3CCc4ccccc4C3)CC2)cc1Cl | 96* | 2 | -12 | -0.072 | 49 | i
CCn1c(C(=O)N2CCC(C(=O)NCc3cccs3)CC2)cc2sccc21 | 3 | 3 | x | 1.5 | 15 | i
CCN(CC)CCNC(C(=O)Nc1cccc(C(C)=O)c1)c1ccccc1 (stereo unspecified) | 8 | 3 | 0 | 0.82 | -8 | i
COc1ccc([N+](=O)[O-])cc1/C=N/NC(=O)CNC(=O)C(c1ccccc1)c1ccccc1 | -1 | 2 | -1 | 0.14 | 10 | i
CC(C)[C@H](NC(=O)c1ccccc1)C(=O)OCC(=O)N1CC2(C)CC1CC(C)(C)C2 (stereo partly specified) | 53* | 2 | 1 | -0.97 | 40 | i
N#Cc1sc2nc(-c3ccccc3)cc(C(F)(F)F)c2c1N | 2 | 4 | -3 | 0.96 | -22 | +
CCCCSc1nnc(CCCCCNC(=O)OC(C)(C)C)o1 | -5 | 2 | 3 | -0.63 | 79* | i
O=c1c2c(nc3cc(-c4ccc(Br)cc4)[nH]n13)CCCC2 | 67* | 1 | -1 | 0.047 | 73* | i
N#C/C(=C/c1cn(-c2ccccc2)nc1-c1cccc(OCc2ccc(F)cc2)c1)C(=O)NCCCn1ccnc1 | 100* | 7 | -1 | 0.49 | -45 | i
CN(C)CCNC(=O)c1ccc(COc2ccc(Cl)cc2Cl)cc1 | 99* | 4 | 3 | -1.5 | -11 | i
O=S(=O)(c1ccc(N2CCN(Cc3ccc4c(c3)OCO4)CC2)nc1)N1CCOCC1 | 93* | 2 | 1 | -0.3 | 8 | i
O=C(N/N=C/c1cn(-c2ccccc2)nc1-c1ccc(F)cc1)c1ccc2c(c1)OCO2 | 15 | 16* | 1 | -0.39 | 18 | i
COc1ccccc1N1CCN(C(=O)Nc2cccc(C)c2)CC1 | -1 | 2 | -5 | 0.44 | 51 | i
